The source of these data is ChEMBL document CHEMBL4373671, “Evaluation of anti-inflammatory activity and molecular docking study of new aza-bicyclic isoxazoline acylhydrazone derivatives” (2019).

What is called inhibition in vivo is the change of the read-out against control, counted positive when it falls.

The test system of test [1] is Mus musculus. In words: Antiinflammatory activity in Swiss mouse assessed as reduction in dextran-induced paw edema at 10 mg/kg, po treated 1 hr prior to dextran challenge and measured every 60 mins for 4 hrs by plethysmometer analysis. In kind it is functional, organism-based. The method in brief:
(§1)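 Swiss mice were given an oral dose in saline + 5% DMSO 1 h before intraplantar 0.2% dextran (50 μL) into the right hind paw. Paw volume was measured by plethysmometer every 60 min up to 4 h, as the difference from the contralateral saline paw.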

The subject of test [2] is Mus musculus. Briefly: Antiinflammatory activity against carrageenan-induced air pouch inflammatory Swiss mouse model assessed as TNF-alpha level in air pouch exudate at 15 mg/kg, po treated 1 hr prior to carrageenan administration and measured after 6 hrs by sandwich ELISA (reference value: 425.17 pg/ml). The format is functional. On the technique in general: An ELISA detects its analyte on a solid surface through an enzyme-linked reagent.

Test [3] concerns Mus musculus. In words: Antiinflammatory activity in Swiss mouse assessed as inhibition of 5-HT-induced paw edema assessed as reduction in paw volume at 15 mg/kg, po treated 1 hr prior to 5-HT challenge and measured after 15 to 90 mins by plethysmometer analysis. In kind it is functional, organism-based. The method in brief: (§2)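 Male Swiss mice received 15 mg kg–1 p.o. (saline + 5% DMSO) 1 h before intraplantar 5-HT (100 μg in 50 μL) into the right hind paw. Plethysmometer readings at 15, 30, 60 and 90 min. Edema expressed as volume difference from the contralateral saline paw.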

Test [4] deals with Mus musculus. In words: Antiinflammatory activity against carrageenan-induced air pouch inflammatory Swiss mouse model assessed as IL-1beta level in air pouch exudate at 15 mg/kg, po treated 1 hr prior to carrageenan administration and measured after 6 hrs by sandwich ELISA (reference value: 564.06 pg/ml). The format is functional.
Test [5] relates to Mus musculus. Briefly: Antiinflammatory activity against carrageenan-induced air pouch inflammatory Swiss mouse model assessed as inhibition of PMNL cell migration in air pouch at 120 mg/kg, po treated 1 hr prior to carrageenan administration and measured after 6 hrs relative to control. In kind it is functional.
The subject of test [6] is Mus musculus. Briefly: Antiinflammatory activity in Swiss mouse assessed as reduction in bradykinin-induced paw edema volume at 15 mg/kg, po treated 1 hr prior to bradykinin challenge measured after 15 to 30 mins by plethysmometer analysis. The format is functional, organism-based. The gist of the method:
(§3)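 Mice were given captopril 5 mg kg–1 1 h before the bradykinin challenge to block kininases. Oral dosing (vehicle saline + 5% DMSO) preceded intraplantar bradykinin (10 nmol, 50 μL) into the right hind paw by 1 h. Plethysmometer readings at 15, 30, 60 and 90 min, relative to the contralateral paw.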

The subject of test [7] is Mus musculus. Briefly: Antiinflammatory activity in Swiss mouse assessed as reduction in dextran-induced paw edema at 15 mg/kg, po treated 1 hr prior to dextran challenge and measured after 3 to 4 hrs by plethysmometer analysis. The format is functional, organism-based. The method in brief: as §1
In test [8] the test system is Mus musculus. In words: Antiinflammatory activity against carrageenan-induced air pouch inflammatory Swiss mouse model assessed as number of polymorphonuclear leucocytes in air pouch at 30 mg/kg, po treated for 1 hr prior to carrageenan administration and measured after 6 hrs (reference value: 13.76 +/- 0.55X10'6/ml). The format is functional.
Test [9] concerns Mus musculus. In words: Antiinflammatory activity against carrageenan-induced air pouch inflammatory Swiss mouse model assessed as number of polymorphonuclear leucocytes in air pouch at 15 mg/kg, po treated for 1 hr prior to carrageenan administration and measured after 6 hrs (reference value: 13.76 +/- 0.55X10'6/ml). The format is functional.
Test [10] has as its system Mus musculus. Briefly: Antiinflammatory activity against carrageenan-induced air pouch inflammatory Swiss mouse model assessed as inhibition of PMNL cell migration in air pouch at 30 mg/kg, po treated 1 hr prior to carrageenan administration and measured after 6 hrs relative to control. In kind it is functional.
Test [11] concerns Mus musculus. In words: Antiinflammatory activity against carrageenan-induced air pouch inflammatory Swiss mouse model assessed as number of polymorphonuclear leucocytes in air pouch at 120 mg/kg, po treated for 1 hr prior to carrageenan administration and measured after 6 hrs (reference value: 13.76 +/- 0.55X10'6/ml). In kind it is functional.
The test system of test [12] is Mus musculus. In words: Antiinflammatory activity in Swiss mouse assessed as reduction in BthTX-2-induced paw edema at 15 mg/kg, po treated 1 hr prior to BthTX-2 challenge measured after 15 to 45 mins by plethysmometer analysis. The format is functional, organism-based.
Test [13] concerns Mus musculus. Briefly: Antiinflammatory activity against carrageenan-induced air pouch inflammatory Swiss mouse model assessed as inhibition of PMNL cell migration in air pouch at 60 mg/kg, po treated 1 hr prior to carrageenan administration and measured after 6 hrs relative to control. In kind it is functional.
The subject of test [14] is Mus musculus. In words: Antiinflammatory activity in Swiss mouse assessed as reduction in compound 48/80-induced paw edema at 15 mg/kg, po treated 1 hr prior to compound 48/80 challenge measured after 15 to 30 mins by plethysmometer analysis. In kind it is functional, organism-based.
Test [15] relates to Mus musculus. Briefly: Antiinflammatory activity against carrageenan-induced air pouch inflammatory Swiss mouse model assessed as inhibition of PMNL cell migration in air pouch at 15 mg/kg, po treated 1 hr prior to carrageenan administration and measured after 6 hrs relative to control. The format is functional.
For test [16], the system named is Mus musculus. In words: Antiinflammatory activity in Swiss mouse assessed as inhibition of acetic acid-induced increase in vascular permeability at 15 mg/kg, po treated 1 hr prior to acetic acid challenge and measured after 30 mins by Evans blue dye based assay. In kind it is functional, organism-based. The gist of the method: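 Male Swiss mice received 15 mg kg–1 p.o. or vehicle (saline + 5% DMSO). After 1 h, under ketamine/xylazine (8:2 v/v, i.p.), 0.2 mL 1% Evans blue was given retro-orbitally, then 0.5 mL 1% acetic acid i.p. At 30 min the peritoneal cavity was washed with saline; exudate was centrifuged (2000 rpm, 10 min) and supernatant absorbance read at 610 nm.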

Test [17] has as its system Mus musculus. In words: Antiinflammatory activity against carrageenan-induced paw edema in Swiss mouse assessed as reduction in paw edema at 15 mg/kg, po administered 1 hr prior to carrageenan challenge and measured after 2 to 6 hrs by plethysmometric analysis. In kind it is functional, organism-based. The gist of the method: (§4)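 Male Swiss mice (25–30 g, fasted 8 h), dosed orally in saline + 5% DMSO 1 h before 50 μL 1% carrageenan into the right hind paw. Paw volume read by plethysmometer before challenge and at 2, 4 and 6 h. Edema taken as the volume difference from the saline-injected contralateral paw. Two-way ANOVA with Tukey.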

The test system of test [18] is Mus musculus. Briefly: Antiinflammatory activity against carrageenan-induced air pouch inflammatory Swiss mouse model assessed as number of polymorphonuclear leucocytes in air pouch at 60 mg/kg, po treated for 1 hr prior to carrageenan administration and measured after 6 hrs (reference value: 13.76 +/- 0.55X10'6/ml). The format is functional.
Test [19] deals with Mus musculus. Briefly: Antiinflammatory activity in Swiss mouse assessed as inhibition of histamine-induced paw edema at 15 mg/kg, po treated 1 hr prior to histamine challenge measured after 15 mins by plethysmometer analysis. In kind it is functional, organism-based. The gist of the method:
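Swiss mice were dosed at 15 mg kg–1 orally in saline + 5% DMSO 1 h before injection of histamine (100 μg, 50 μL) into the right hind paw. Paw volume was measured by plethysmometer at 15, 30, 60 and 90 min, relative to the contralateral saline paw.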

For test [20], the system named is Mus musculus. In words: Antiinflammatory activity against carrageenan-induced paw edema in Swiss mouse assessed as reduction in paw edema at 10 mg/kg, po administered 1 hr prior to carrageenan challenge and measured after 2 to 6 hrs by plethysmometer analysis. In kind it is functional, organism-based. The gist of the method: as §4
Test [21] relates to Mus musculus. In words: Antiinflammatory activity against carrageenan-induced air pouch inflammatory Swiss mouse model assessed as IL-1beta level in air pouch exudate at 10 mg/kg, po treated 1 hr prior to carrageenan administration and measured after 6 hrs by sandwich ELISA (reference value: 564.06 pg/ml). In kind it is functional.
For test [22], the system named is Mus musculus. In words: Antiinflammatory activity against carrageenan-induced air pouch inflammatory Swiss mouse model assessed as number of polymorphonuclear leucocytes in air pouch at 10 mg/kg, po treated for 1 hr prior to carrageenan administration and measured after 6 hrs (reference value: 13.76 +/- 0.55X10'6/ml). The format is functional.
Test [23] deals with Mus musculus. Briefly: Antiinflammatory activity against carrageenan-induced air pouch inflammatory Swiss mouse model assessed as TNF-alpha level in air pouch exudate at 10 mg/kg, po treated 1 hr prior to carrageenan administration and measured after 6 hrs by sandwich ELISA (reference value: 425.17 pg/ml). The format is functional.
The subject of test [24] is Mus musculus. Briefly: Antiinflammatory activity against carrageenan-induced air pouch inflammatory Swiss mouse model assessed as inhibition of PMNL cell migration in air pouch at 10 mg/kg, po treated 1 hr prior to carrageenan administration and measured after 6 hrs relative to control. The format is functional.
For test [25], the system named is Mus musculus. In words: Antiinflammatory activity in Swiss mouse assessed as reduction in dextran-induced paw edema at 15 mg/kg, po treated 1 hr prior to dextran challenge and measured every 60 mins for 4 hrs by plethysmometer analysis. In kind it is functional, organism-based. The gist of the method:
as §1

Test [26] concerns Mus musculus. In words: Antiinflammatory activity in Swiss mouse assessed as inhibition of 5-HT-induced paw edema at 15 mg/kg, po treated 1 hr prior to 5-HT challenge measured after 30 mins by plethysmometer analysis. The format is functional, organism-based. The method in brief: as §2
Test [27] has as its system Mus musculus. In words: Antiinflammatory activity in Swiss mouse assessed as inhibition of bradykinin-induced paw edema at 0.5 mg/kg, po treated 1 hr prior to bradykinin challenge measured after 15 to 90 mins by plethysmometer analysis. In kind it is functional, organism-based. The method in brief:
as §3

Activity calls are given as the source filed them. No cut-off for these calls is given here.

Regarding `CN1CCC(=C2c3ccccc3C=Cc3ccccc32)CC1`, in the test on Mus musculus [1], the outcome was Active.
Regarding `COc1ccc(/C=N\NC(=O)C2=NO[C@@H]3[C@H]2CCN3C(=O)c2ccc([N+](=O)[O-])cc2)cc1` (racemic), the Activity stood at 305.88 pg/mL in the test with Mus musculus [2]; 358.28 pg/mL in the test with Mus musculus [4]; 6.72 ×10⁶ /ml in the test with Mus musculus [8]; 4.6 ×10⁶ /ml with Mus musculus [9]; 12.72 ×10⁶ /ml with Mus musculus [11]; 8.98 ×10⁶ /ml in the test with Mus musculus [18]. Moreover, the inhibition entry in the test with Mus musculus [3], in the test with Mus musculus [14], in the test on Mus musculus [16] and in the test with Mus musculus [19] was “Active” each time. The inhibition in vivo at 120 mg/kg with Mus musculus [5] turned out to be 8%. Further, the result in the test with Mus musculus [6], with Mus musculus [7], in the test with Mus musculus [12] and in the test on Mus musculus [17] was Active. The inhibition in vivo at 30 mg/kg with Mus musculus [10] amounted to 51%. In addition, in the test with Mus musculus [13], the inhibition in vivo at 60 mg/kg was 35%. Besides, the inhibition in vivo at 15 mg/kg in the test with Mus musculus [15] is 67%.
With `COc1ccc2c(c1)c(CC(=O)O)c(C)n2C(=O)c1ccc(Cl)cc1` [INDOMETHACIN], the result with Mus musculus [20] was Active. Besides, the Activity entry was “<=329.81 pg/ml” in the test on Mus musculus [21], 4.84 ×10⁶ /ml in the test with Mus musculus [22] and 458.97 pg/mL in the test on Mus musculus [23]. Also, the inhibition in vivo at 10 mg/kg in the test with Mus musculus [24] was determined as 65%.
Turning to `O=C(N/N=C\c1ccc(Cl)cc1)C1=NO[C@@H]2[C@H]1CCN2C(=O)c1ccc(Cl)cc1` (racemic), the Activity in the test with Mus musculus [2] is 271.6 pg/mL; in the test on Mus musculus [4], 323.11 pg/mL; in the test on Mus musculus [8], 4.97 ×10⁶ /ml; in the test with Mus musculus [9] it was 3.33 ×10⁶ /ml; in the test with Mus musculus [11] it was 6.1 ×10⁶ /ml; with Mus musculus [18], 5.94 ×10⁶ /ml. Moreover, the outcome in the test on Mus musculus [25], with Mus musculus [6], in the test on Mus musculus [12] and in the test on Mus musculus [17] was Active. Moreover, the inhibition result in the test on Mus musculus [26], in the test with Mus musculus [14], in the test on Mus musculus [16] and with Mus musculus [19] was “Active” each time. Also, the inhibition in vivo at 120 mg/kg in the test with Mus musculus [5] turned out to be 56%. Moreover, the inhibition in vivo at 30 mg/kg in the test on Mus musculus [10] was found to be 64%. Moreover, the inhibition in vivo at 60 mg/kg in the test with Mus musculus [13] turned out to be 57%. For the same molecule, in the test on Mus musculus [15], the inhibition in vivo at 15 mg/kg came out at 76%.
`C[C@@H]1C[C@H]2[C@@H]3CCC4=CC(=O)C=C[C@]4(C)[C@@]3(F)[C@@H](O)C[C@]2(C)[C@@]1(O)C(=O)CO`: in the test on Mus musculus [27], the inhibition entry is “Active”.
